The results in this text go back to ChEMBL document CHEMBL1154912, “Moluccensins H-J, 30-ketophragmalin limonoids from Xylocarpus moluccensis” (J Nat Prod, 2010).

The structures appear in SMILES notation. ≈ marks a conversion by molar mass, not a printed value. Calls of active or inactive are those of the source. The calls are words filed in the database; no cut-off is given here.

Test [1] is described as follows: Cytotoxicity against human ChaGo cells after 3 days by MTT assay. Particulars: 72 h. Format: functional, cell-based. The essentials:
(§1)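 Cells grown in RPMI-1640 with 25 mM HEPES, 0.25% sodium bicarbonate, 5% FBS and 100 µg/mL kanamycin. Freshly trypsinized cells seeded at 5000 per well, compound added from DMSO-diluted stock, cultured three days. Attached cells stained with MTT, bound dye solubilized, absorbance read at 540 nm. IC50 (50% growth inhibition) averaged from at least six independent determinations.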
A general note: Tetrazolium assays rely on reduction of a dye to a coloured formazan, in cell work by metabolically active cells.

A further test has as its system SW-620. Nature of the test: Cytotoxicity against human SW620 cells after 3 days by MTT assay. Format: functional, cell-based. As to conditions: SW-620, 72 h. The method, boiled down: as §1
A further test has as its system Staphylococcus hominis. Nature of the test: Antibacterial activity against Staphylococcus hominis ATCC 27844 by broth microdilution method. The format is functional. The method, boiled down:
(§2)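 Broth microdilution per NCCLS protocol in Mueller Hinton broth; serial doubling dilutions from 0.5 to 256 µg/mL; final inoculum 5 × 10^5 cfu/mL. MIC taken as lowest concentration with no visible growth judged by turbidity.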
On the technique in general: In broth dilution the organism is exposed to a series of concentrations in liquid medium.

The subject of the next test is HepG2. Nature of the test: Cytotoxicity against human HepG2 cells after 3 days by MTT assay. Format: functional, cell-based. As to conditions: HepG2, 72 h. The essentials:
as §1

For the next test, the system named is Enterococcus faecalis. Nature of the test: Antibacterial activity against Enterococcus faecalis ATCC 29212 by broth microdilution method. The format is functional. The method, boiled down:
as §2

For a further test, the system named is BT-474. The test is described as follows: Cytotoxicity against human BT474 cells after 3 days by MTT assay. Particulars: BT-474, 72 h. The format is functional, cell-based. The method, boiled down: as §1
Test [2] in a line: Cytotoxicity against human KATO III cells after 3 days by MTT assay. The format is functional, cell-based, KATO III cell. Particulars: 72 h. The method, boiled down: as §1

Regarding `COC(=O)C[C@H]1[C@]2(C)C[C@]3(O)[C@@](O)(C(=O)C4=C(CC[C@]5(C)C4=CC(=O)O[C@H]5c4ccoc4)[C@]13C)[C@H]2OC(C)=O` [MOLUCCENSIN H], the IC50 (in test [1]; in the test on SW-620; in the test with HepG2; in the test on BT-474; in test [2]) was over 10 µg/mL in each case. The result in the test with Staphylococcus hominis and in the test on Enterococcus faecalis was inactive.
Regarding `COC(=O)C[C@H]1[C@]2(C)C[C@@]3(O)[C@]1(C)[C@H]1CC[C@]4(C)C(=C1C(=O)[C@@]3(OC)[C@H]2OC(C)=O)CC(=O)O[C@H]4c1ccoc1` [MOLUCCENSIN I], the IC50 (in test [1]; with SW-620; in the test with HepG2; in the test on BT-474; in test [2]) was over 10 µg/mL in each case. The figures for the MIC in the test on Staphylococcus hominis and with Enterococcus faecalis were 256 µg/mL (≈ 460 µM) and 223 µg/mL (≈ 401 µM), respectively.
Take `COC(=O)C[C@H]1[C@]2(C)C[C@]3(O)[C@@H](C(=O)C4=C5CC(=O)O[C@@H](c6ccoc6)[C@]5(C)CC[C@@H]4[C@]13C)[C@H]2OC(C)=O` [MOLUCCENSIN J]: the IC50 (in test [1]; in the test on SW-620; in the test on HepG2; in the test with BT-474; in test [2]) was over 10 µg/mL in each case. In addition, the outcome in the test with Staphylococcus hominis and in the test with Enterococcus faecalis was inactive.

As usually defined, the IC50 is the concentration needed to halve the response being measured. A lower IC50 goes with greater potency in that assay. For orientation: MIC means the lowest concentration found to suppress growth.
